PfM18AAP inh: PfM18AAP enzyme inhibition; recombinant PfM18AAP, H-Glu-NHMec fluorogenic cleavage; inhibition, % at 7.35 µM; 290,000 compounds, 1.2% hits; AID 1822;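 active means inhibition above the campaign mean inhibition over all tested compounds plus 3 SD, cut at about 28% in these data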
p97 inhibitor: blocks human p97 ATPase activity; 220,000 compounds, 0.42% hits; recombinant p97 ATPase, Kinase-Glo ATP luminescence, 3 h; P55072; inhibition, % at 8 µM; in the data active means inhibition above about 15%
XBP1 UPR activ: adaptive UPR (XBP1) activation | activation, % at 20 µM | CHO-XBP1 luciferase reporter, IRE1-XBP1 UPR activation, luminescence; percent of tunicamycin response, DMSO as zero | 330,000 compounds, 0.33% hits;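 active means versus positive control, 20 µM dose yields 30% or more activation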
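Signal: luciferase luminescence; Assay system: CHO-XBP1 luciferase reporter cells; Amount: one thousand reporter cells per well; Dosing: 20 µM single concentration, DMSO 1%; Benchmarks: high control tunicamycin 10 µg/mL final, low control DMSO vehicle only; Schedule: 6 h compound exposure at 37 °C, 5% CO2; Evaluation: percent activation relative to tunicamycin reference.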
HCV NS3 hel inh: HCV NS3 helicase inhibition. NS3 helicase DNA unwinding, Cy5 molecular beacon fluorescence. inhibition, % at 10.9 µM. 290,000 compounds, 0.56% hits. AID 1800;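 active means inhibition above the mean of all tested compounds plus 3 SD, set per campaign, cut at about 35% in these data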
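Measured by: Cy5 fluorescence, 0 and 60 min reads / Assay system: NS3 helicase fragment of HCV / Control set: low DMSO, high thioflavine S at 110 µM / Times: 1 h reaction at 25 °C, ATP-initiated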
CHOP inh: CHOP inhibition in unfolded protein response | CHO-K1 CHOP-promoter luciferase, tunicamycin-induced, 15-18 h | 220,000 compounds, 3.8% hits | inhibition, % at 10 µM;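 active means compounds that reduced the stress-induced luciferase reporter signal by more than about 70% of percent inhibition, limit read from the data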
UPR CHOP act: apoptotic UPR (CHOP) activation | CHO-CHOP luciferase reporter, luminescence; percent of tunicamycin response over DMSO baseline | activation, % at 10 µM | 330,000 compounds, 0.34% hits | AID 449763;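 active means at 10 µM dose, activation of 40% or more, normalized to positive control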
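Assay system: CHO cells with stable CHOP pathway luciferase reporter; Buffer or medium: F12 plus 10% serum; Times: 16-18 h cell attachment, then 6 h compound exposure, 37 °C; Signal: luciferase luminescence; Read-out basis: percent activation relative to tunicamycin control; Control set: tunicamycin high control, DMSO low control.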
Hits are given with their value; . = inactive; / = no result given. A selection: hits, their analogues and other compounds. The true share with any hit is near 4.5%.

SMILES | PfM18AAP inh | p97 inhibitor | XBP1 UPR activ | HCV NS3 hel inh | CHOP inh | UPR CHOP act
COc1ccc(O)c(/C=N/NC(=O)c2ccc(CSc3nc(C)cc(C)n3)cc2)c1 | . | . | . | . | 71.1 | .
CC(=O)Nc1ccc(S(=O)(=O)Nc2nc3ccccc3nc2Nc2ccc(N)cc2)cc1 | . | . | . | . | . | .
Cc1ccc(Nc2cc(C)c3ccc(O)cc3n2)cc1C | . | . | . | . | 79 | .
CN1CCN(S(=O)(=O)c2cccc(C(=O)Nc3ccc(Br)cc3Br)c2)CC1 | . | / | . | . | / | .
O=C(Cc1ccc(Cl)cc1Cl)Nc1cccc(S(=O)(=O)Nc2ccccc2F)c1 | 29 | . | . | . | 87 | .
Cc1cc(NC(=O)CSc2nc3ccccc3c(=O)n2Cc2ccc(F)cc2)no1 | . | . | . | . | 78 | .
CCN1CCN(C2=C(NS(=O)(=O)c3ccccc3)C(=O)c3ccccc3C2=O)CC1 | 30 | / | . | . | / | .
CS(=O)(=O)N(CC(=O)N1CCCCCC1)c1cccc([N+](=O)[O-])c1 | . | / | . | . | / | .
CCCCCCn1c(SCC(=O)Nc2cc(C)on2)nc2ccccc2c1=O | . | . | . | . | 75 | .
CC(C)(C)c1ccc(Cn2cnc(-c3ccc([N+](=O)[O-])cc3)c2)cc1 | . | . | . | . | . | .
CC1CC(C)CN(C(=O)C(C)N(C)CC(=O)Nc2ccc(Cl)cc2)C1 (configuration not stated) | . | . | . | . | . | .
COc1ccccc1Cc1nc(-c2ccc(Br)o2)no1 | . | . | . | . | . | .
O=C(CSc1nnc2ccccn12)Nc1cccc(-c2nc3ccccc3s2)c1 | . | . | . | . | 93.2 | .
O=C(O)CCN1C(=O)/C(=C\c2ccncc2)SC1=S | . | . | . | . | . | .
S=C(NNc1ccnc2cc(Cl)ccc12)Nc1ccc(Cl)cc1Cl | . | . | . | . | 96.0 | .
CCNC(=S)N/N=C/c1cn(Cc2ccc(F)cc2)c2ccccc12 | . | . | . | . | . | .
O=C1CCCC(O)=C1N=Nc1c(Cl)cc(C(F)(F)F)cc1Cl | 28 | . | . | . | . | .
CCOc1cc(/C=C2\CCC/C(=C\c3cc(Cl)c(O)c(OCC)c3)C2=O)cc(Cl)c1O | . | . | . | . | 92.8 | .
COc1ccc(S(=O)(=O)N2CCC(N3CCCCC3)CC2)cc1 | . | . | . | . | . | .
Cc1cc(C)c(N(C(=O)Cn2nnc3ccccc32)C(C(=O)NC(C)(C)C)c2ccsc2)c(C)c1 (configuration not stated) | . | . | . | . | . | .
COc1cc(OC)c(C(=O)OCC(=O)NCCC2=CCCCC2)cc1OC | / | / | . | / | / | .
CCc1ccccc1NC(=O)CNC(=O)CCNC(=O)Nc1ccccc1 | / | / | . | / | / | .
COCCn1c(=NC(=O)c2ccco2)sc2cc(C(=O)OC)ccc21 | . | . | . | . | . | .
CC1(C2CC2)NC(=O)N(CC(=O)Nc2ccccc2F)C1=O (configuration not stated) | / | / | . | / | / | .
COc1cc(NC(=O)CCn2c(=S)oc3ccccc32)cc(OC)c1OC | . | / | . | . | / | .
SMILES | PfM18AAP inh | p97 inhibitor | XBP1 UPR activ | HCV NS3 hel inh | CHOP inh | UPR CHOP act
COc1ccccc1Nc1c([N+](=O)[O-])cc(C)cc1[N+](=O)[O-] | . | . | . | . | . | .
CN(Cc1ccco1)C(=O)CSc1nn2c(=O)c(C(C)(C)C)nnc2s1 | / | / | . | / | / | .
COc1cccc(CNC(=O)CCC2CCCN(C(=O)c3cccnc3SC)C2)c1 (configuration not stated) | . | / | . | . | / | .
Cc1cccc(NC(=O)c2ccccc2O)c1C | . | . | . | . | . | .
O=C(Cc1ccc(Cl)cc1Cl)Nc1ccc(OC(F)F)c(Cl)c1 | . | . | . | . | 95 | .
CCCCNC(=O)C(C1CCCCC1)N(CCN(C)C)C(=O)CCCN1C(=O)NC(c2ccc(-c3ccccc3)cc2)C(C(=O)OCc2ccccc2)=C1C (configuration not stated) | / | / | 41 | / | / | .
COc1ccccc1N(C)S(=O)(=O)c1ccc(C(=O)N(C)Cc2ccc(Cl)s2)cc1 | / | / | . | / | / | .
Cc1cc(Oc2ccc(=O)n(C)n2)nc(=S)[nH]1 | 28.4 | . | . | . | . | .
